Results gathered from unrelated publications.
Compare with care: the assays were run in different laboratories. ≈ marks a conversion by molar mass, not a printed value.

N#Cc1ccc(Cn2c(=S)[nH]c3ccc(Cl)cc3c2=O)cn1
MIC90 (Mycobacterium tuberculosis; microbial growth; H37RV): > 100 µM

COc1ccc(-c2cc(C(F)(F)F)c3c(N)c(C(=O)Nc4ccc(C)cc4C)sc3n2)cc1
IC50 (HepG2; cell growth or viability; 72 h): > 100 µM

CC(C)C(=O)OCc1cc2[nH]c(=S)n(Cc3cncc(C#N)c3)c(=O)c2cc1Cl
MIC90 (Mycobacterium tuberculosis; microbial growth; H37RV): 5.52 µM (≈ 2.37 µg/mL)

Clc1ccc(CCNc2cc(-c3ccccn3)nc3cc(Br)nn23)cc1
MIC (Mycobacterium tuberculosis; microbial growth; H37RV): 36 µM (≈ 15.4 µg/mL)

N=C(CC(O)c1cc2c(F)cc(F)cc2c2cc(C(F)(F)F)ccc12)NC1CC(F)(F)C1 (stereo not shown)
IC50 (HepG2; cell growth or viability, neutral red; 24 h): 7.2 µM

COCCNC(=O)c1sc2nc(-c3ccc(OC)cc3)cc(C(F)(F)F)c2c1N
IC50 (HepG2; cell growth or viability; 72 h): > 100 µM

CC(C)C(=O)OCc1cc2[nH]c(=S)n(Cc3cncc(C(N)=S)c3)c(=O)c2cc1Cl
MIC90 (Mycobacterium tuberculosis; microbial growth; H37RV): 18 µM (≈ 8.33 µg/mL)

N=C(CC(O)c1cc2c(F)cc(F)cc2c2cc(C(F)(F)F)ccc12)Nc1cccc(F)c1 (stereo not shown)
IC50 (HepG2; cell growth or viability, neutral red; 24 h): 11.4 µM

O=c1c2cc(Cl)ccc2[nH]c(=S)n1Cc1ccc(-c2ccccc2)nc1
MIC90 (Mycobacterium tuberculosis; microbial growth; H37RV): > 100 µM

CC(CNc1cc(-c2ccccn2)nc2nncn12)c1ccccc1 (stereo not shown)
IC90 (Mycobacterium tuberculosis; microbial growth; H37RV): 35 µM

CCN(CC)C(=O)c1sc2ncccc2c1N
IC50 (HepG2; cell growth or viability; 72 h): > 100 µM

N#Cc1ccc(NC(=N)CC(O)c2cc3c(F)cc(F)cc3c3cc(C(F)(F)F)ccc23)cc1 (stereo not shown)
IC50 (HepG2; cell growth or viability, neutral red; 24 h): > 25 µM

NC(=S)c1ccc(Cn2c(=S)[nH]c3ccc(Cl)cc3c2=O)cn1
MIC90 (Mycobacterium tuberculosis; microbial growth; H37RV): > 100 µM

CCCc1ccc(CNc2cc(-c3ccccn3)nc3nncn23)cc1
MIC (Mycobacterium tuberculosis; microbial growth; H37RV): > 100 µM

COC1CN(C(=O)c2sc3ncccc3c2N)C1
IC50 (HepG2; cell growth or viability; 72 h): > 100 µM

Cc1c(F)cccc1NC(=N)CC(O)c1cc2c(F)cc(F)cc2c2cc(C(F)(F)F)ccc12 (stereo not shown)
IC50 (HepG2; cell growth or viability, neutral red; 24 h): 11.3 µM

COc1ccc(-c2cc(C(F)(F)F)c3c(N)c(C(=O)Nc4c(C)cccc4C)sc3n2)cc1
IC50 (HepG2; cell growth or viability; 72 h): > 100 µM

O=c1c2cc(Cl)ccc2[nH]c(=S)n1Cc1ccc(-c2cscn2)nc1
MIC90 (Mycobacterium tuberculosis; microbial growth; H37RV): > 100 µM

CCCCN(CCCC)C(=N)CC(O)c1cc2c(F)cc(F)cc2c2cc(C(F)(F)F)ccc12 (stereo not shown)
IC50 (HepG2; cell growth or viability, neutral red; 24 h): 16.6 µM

Nc1c(C(=O)N2CCCC2)sc2nc(-c3ccc4c(c3)OCO4)cc(C(F)(F)F)c12
IC50 (HepG2; cell growth or viability; 72 h): > 100 µM

COCCC(c1cccnc1)n1c(=S)[nH]c2ccc(Cl)cc2c1=O (stereo not shown)
MIC90 (Mycobacterium tuberculosis; microbial growth; H37RV): > 100 µM

CCC(NC(=O)c1sc2nc(-c3ccc(OC)cc3)cc(C(F)(F)F)c2c1N)c1ccccc1 (stereo not shown)
IC50 (HepG2; cell growth or viability; 72 h): > 100 µM

CN(C)CCC(c1cccnc1)n1c(=S)[nH]c2ccc(Cl)cc2c1=O (stereo not shown)
MIC90 (Mycobacterium tuberculosis; microbial growth; H37RV): > 100 µM

COc1ccc(-c2cc(C(F)(F)F)c3c(N)c(C(=O)N4CCCCC4)sc3n2)cc1
IC50 (HepG2; cell growth or viability; 72 h): > 100 µM

Cc1nnc2nc(-c3ccccn3)cc(NCCc3ccc(Cl)cc3)n12
MIC (Mycobacterium tuberculosis; microbial growth; H37RV; 5 days): 17 to 50 µM (≈ 6.2 to 18.2 µg/mL)
